Bounds are passed on as bounds.

The source of these data is BindingDB's records for doi:10.1021/jm000929u (Universidad Complutense, 2001).

The assay addresses T1, 5-hydroxytryptamine receptor 1A (Rattus norvegicus, UniProt P19327).
T1 sequence (P19327 whole entry): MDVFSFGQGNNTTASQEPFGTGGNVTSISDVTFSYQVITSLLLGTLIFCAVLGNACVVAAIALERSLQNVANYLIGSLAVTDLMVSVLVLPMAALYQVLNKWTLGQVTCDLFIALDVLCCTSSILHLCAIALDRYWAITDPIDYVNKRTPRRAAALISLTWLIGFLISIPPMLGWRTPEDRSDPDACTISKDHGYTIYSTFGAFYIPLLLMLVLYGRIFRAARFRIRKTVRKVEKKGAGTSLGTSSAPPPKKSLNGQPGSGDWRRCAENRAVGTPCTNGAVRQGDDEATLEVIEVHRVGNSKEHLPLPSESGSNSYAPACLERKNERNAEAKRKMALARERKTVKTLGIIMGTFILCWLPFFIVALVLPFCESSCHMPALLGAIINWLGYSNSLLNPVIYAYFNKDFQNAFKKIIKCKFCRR
The assay is described as follows: In vitro binding affinity towards 5-hydroxytryptamine 1A receptor was determined using radioligand [3H]-8-OH-DPAT. In a few lines: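 Rat (male Sprague-Dawley) cerebral cortex membranes, about 1 mg protein, incubated 15 min at 37 °C with 0.6 nM [3H]8-OH-DPAT plus competitor in 50 mM Tris-HCl with 10 nM clonidine and 30 nM prazosin, pH 7.4. Nonspecific binding with 10 µM 5-HT. Triplicates; GF/B filtration, scintillation counting; IC50 curve fit, Ki by Cheng-Prusoff; 2-4 experiments.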
`N#Cc1ccccc1N1CCN(CCCn2c(O)c3n(c2=O)CCCC3)CC1`: the Ki (in general, a dissociation constant, usually derived from enzyme kinetics or from competition with a known ligand) amounted to 33 nM. In other words, the double-digit nanomolar range.
In the case of `Nc1cccc(N2CCN(CCCn3c(O)c4n(c3=O)CCC4)CC2)c1`, the Ki was over 1000 nM.
`O=c1n(CCCN2CCN(c3cccc(Br)c3)CC2)c(O)c2n1CCC2` returned an inhibitory constant (Ki) of 33 nM. This counts as double-digit nanomolar.
Under `CCCNC(=O)c1ccccc1N1CCN(CCCn2c(O)c3n(c2=O)CCC3)CC1` stands over 1000 nM.
For `CC(C)C(=O)Nc1cccc(N2CCN(CCCn3c(O)c4n(c3=O)CCCC4)CC2)c1`, the Ki was over 1000 nM.
